Consider six compounds from publication PMC3904296 (Journal of medicinal chemistry, 2013).

Each structure is given as a SMILES string.

Series [1] concerns male NIH Swiss mice. Briefly: Thermoregulation assay. Conditions: 10 mg/kg intraperitoneal, Figure 5. The series is classed as in vivo. The method, boiled down:
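Under isoflurane, a glass-encapsulated radiotelemetry probe was implanted in the peritoneal cavity. Mice recovered at least 7 days and were housed singly. On test days they were weighed, and baseline core temperature was recorded for at least 1 h. Drug or equal-volume vehicle was then injected, 4–8 mice per group. […] Data are mean ± SEM, analysed by one-way ANOVA with Tukey post-test.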

Series [2] addresses CB1Rs endogenously expressed in Neuro2A cells (Mus musculus, UniProt P47746). Briefly: Adenylyl cyclase assay in Neuro2A cells. Conditions: for inhibition of AC-activity via CB1Rs (concentration-effect curves): Neuro2A cells, Figure 3A; for antagonism of AC-inhibition produced by the CB1R full agonist 3: 1 μM concentration of antagonist, 10^−7 M concentration of 3, Figure 3B. The format is cell-based.

A further series relates to CB1Rs. As to conditions: cited from earlier work.
In another series the target is CB2Rs in CHO-hCB2 cells (Homo sapiens, UniProt P34972). Briefly: Adenylyl cyclase assay in CHO-hCB2 cells. The format is cell-based. Conditions: Figure 4A.
In the next series the test system is CHO-WT cells. Briefly: Adenylyl cyclase assay in CHO-WT cells not expressing CB2Rs. The format is cell-based. As to conditions: Figure 4B.
Series [3] concerns male NIH Swiss mice. Briefly: Oral EtOH self-administration. As to conditions: 10 mg/kg i.p. daily for 10 days. The format is in vivo.

Sequence of CB1Rs endogenously expressed in Neuro2A cells (P47746 whole entry): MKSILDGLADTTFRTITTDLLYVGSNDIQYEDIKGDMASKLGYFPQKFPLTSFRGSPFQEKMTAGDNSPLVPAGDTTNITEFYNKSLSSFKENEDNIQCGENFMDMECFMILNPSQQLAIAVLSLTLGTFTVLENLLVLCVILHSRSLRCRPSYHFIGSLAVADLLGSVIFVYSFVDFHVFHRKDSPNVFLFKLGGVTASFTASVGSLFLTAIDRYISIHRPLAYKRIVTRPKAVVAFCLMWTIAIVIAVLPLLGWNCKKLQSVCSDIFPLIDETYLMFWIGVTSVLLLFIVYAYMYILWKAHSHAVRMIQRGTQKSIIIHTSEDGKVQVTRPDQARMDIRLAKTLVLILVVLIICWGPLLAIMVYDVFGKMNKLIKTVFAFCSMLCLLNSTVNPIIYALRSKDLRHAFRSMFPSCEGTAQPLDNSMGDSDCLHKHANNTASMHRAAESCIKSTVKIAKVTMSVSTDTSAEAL
Sequence of CB2Rs in CHO-hCB2 cells (P34972 whole entry): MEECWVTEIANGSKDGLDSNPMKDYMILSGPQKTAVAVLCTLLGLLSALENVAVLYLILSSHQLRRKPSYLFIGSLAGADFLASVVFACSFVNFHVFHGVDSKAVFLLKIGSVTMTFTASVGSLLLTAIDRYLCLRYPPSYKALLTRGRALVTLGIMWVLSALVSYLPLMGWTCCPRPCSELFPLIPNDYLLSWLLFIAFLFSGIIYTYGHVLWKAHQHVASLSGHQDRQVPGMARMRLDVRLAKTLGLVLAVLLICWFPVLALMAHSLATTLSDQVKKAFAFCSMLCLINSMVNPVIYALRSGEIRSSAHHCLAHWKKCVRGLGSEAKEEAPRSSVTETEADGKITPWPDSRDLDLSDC

Regarding `CCCCn1cc(C(=O)c2cccc3ccccc23)c2ccccc21` [Compound 3, (1-butyl-1H-indol-3-yl)(naphthalen-1-yl)methanone], in the series with male NIH Swiss mice [1], the “hypothermic effect (core body temperature)” value was “elicited a profound hypothermic effect”.
As for `CCCCn1cc(C(=O)c2cccc3ccccc23)c2cccc(O)c21` [Compound 4, reference compound], the “inhibition of AC-activity via CB1Rs (concentration-effect curves)” value (from here on “inhibition of AC-activity via CB1Rs”) in series [2] is reported as 50–60%. Besides, the “intrinsic activity at CB1Rs in [35S]GTPγS functional assay” value in the series with CB1Rs is “lacks intrinsic activity”.
In the case of `CCCCn1cc(Cc2cccc3ccccc23)c2cccc(OC)c21` [Compound 27, 1-Butyl-7-methoxy-3-(naphthalen-1-ylmethyl)-1H-indole], in series [2], the “antagonism of AC-inhibition produced by the CB1R full agonist 3” value (“antagonism of AC-inhibition produced” below) is on record as “antagonize AC-inhibition produced by CB1R-agonist” and the “inhibition of AC-activity via CB1Rs” value is “very little inhibition of AC-activity”. On CB2Rs in CHO-hCB2 cells, the “inhibition of AC-activity at CB2Rs (concentration-effect curves)” value is 40–50%. The “modification of AC-activity in CHO-WT cells” value in the series on CHO-WT cells was “neither 27 nor 30 significantly modified AC-activity”. For the same compound, in the series on male NIH Swiss mice [3], the “EtOH preference (two-bottle choice, 10% EtOH vs water)” value was “reduced EtOH preference”; the “body weight across the treatment period” value was “did not decrease body weight”; the total fluid consumption entry is given as “without affecting total fluid consumption”.
For the compound `CCCCn1cc(-c2ccc3ccccc3c2)c2cccc(OC)c21` [Compound 30, 1-Butyl-7-methoxy-3-(naphthalen-2-yl)-1H-indole], in series [2], the “antagonism of AC-inhibition produced” value was “antagonize AC-inhibition produced by CB1R-agonist” and the “inhibition of AC-activity via CB1Rs” value was “very little inhibition of AC-activity”. Further, at CB2Rs in CHO-hCB2 cells, the “inhibition of AC-activity at CB2Rs (concentration-effect curves)” value is given as 40–50%. Also, the “modification of AC-activity in CHO-WT cells” value in the series on CHO-WT cells was “neither 27 nor 30 significantly modified AC-activity”. Further, in the series on male NIH Swiss mice [3], the “EtOH preference (two-bottle choice, 10% EtOH vs water)” value is reported as “reduced EtOH preference”; the “body weight across the treatment period” value is listed as “did not decrease body weight”; the total fluid consumption result is “without affecting total fluid consumption”.
For the compound `CC1=CC[C@@H]2[C@@H](C1)c1c(O)cc(CC#CCCCNS(C)(=O)=O)cc1OC2(C)C` [Compound O-2050, reference compound], the “antagonism of AC-inhibition produced” value in series [2] was “significantly antagonized AC-inhibition”.
On to `Cc1c(C(=O)NN2CCCCC2)nn(-c2ccc(Cl)cc2Cl)c1-c1ccc(Cl)cc1` [rimonabant, reference compound], for which, in the series with male NIH Swiss mice [3], the “EtOH preference (two-bottle choice, 10% EtOH vs water)” value was “decreased EtOH preference”; the “body weight across the treatment period” value is recorded as “decreased body weight”; the total fluid consumption result is “without altering total fluid intake”.
